According to publication PMC9898158 (Structure (London, England : 1993), 2022):
Where a name gives a salt, the structure may show the parent alone. Read-outs that look alike come from different tables or passages of the source.

Legend:
MDA-MB-231 WT cells = assay: Growth inhibition profiling; type: cell-based, human; conditions: read-out: IC50 (nM), MDA-MB-231 WT
MDA-MB-231 CLPX−/− cells = assay: Growth inhibition profiling; type: cell-based, human; conditions: read-out: IC50 (nM), MDA-MB-231 CLPX−/−
[1] = test system: HEK293 T-REx CLPX−/− cells; assay: Growth inhibition profiling; type: cell-based, human; conditions: read-out: IC50 (nM), HEK293 T-REx CLPX−/−
MDA-MB-231 CLPP−/− cells = assay: Growth inhibition profiling; type: cell-based, human; conditions: read-out: IC50 (nM), MDA-MB-231 CLPP−/−
HEK293 T-REx WT cells = assay: Growth inhibition profiling; type: cell-based, human; conditions: read-out: IC50 (nM), HEK293 T-REx WT
[2] = molecular target: ClpP (substrate TFAM lacking the MTS) (Homo sapiens, UniProt Q16740); assay: In vitro degradation assay using TFAM; type: biochemical; conditions: 20 μM compound, 13.5 μM TFAM, 15.5 μM ClpP, 37 °C, 0-5 h
ClpP (substrate TFAM lacking the MTS), sequence (Q16740 57-277): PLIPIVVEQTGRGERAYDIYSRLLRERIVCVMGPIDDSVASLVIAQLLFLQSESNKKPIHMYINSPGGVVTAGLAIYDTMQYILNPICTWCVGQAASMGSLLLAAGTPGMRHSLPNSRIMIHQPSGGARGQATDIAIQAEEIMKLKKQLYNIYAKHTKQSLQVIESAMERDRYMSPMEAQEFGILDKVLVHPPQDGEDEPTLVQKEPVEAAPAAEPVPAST

[3] = test system: HEK293 T-REx CLPP−/− cells; assay: Growth inhibition profiling; type: cell-based, human; conditions: read-out: IC50 (nM), HEK293 T-REx CLPP−/−
human ClpP = human ClpP (Homo sapiens, UniProt Q16740); assay: Casein-FITC degradation assay; type: biochemical; conditions: for Casein-FITC degradation h (at 2.5 μM ClpP): Hill coefficient, 2.5 μM ClpP protomer
human ClpP, sequence (Q16740 57-277): as above

MDA-MB-468 = assay: One-dose NCI-60 screen, MDA-MB-468; type: cell-based, human; conditions: 10 μM, 48-hour exposure
Summary of the method: (§1)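 Run by NCI DCTD. Cells were seeded at 5,000–40,000/well in RPMI 1640 with 5% FBS and 2 mM L-glutamine and grown 24 h at 37 °C, 5% CO2. Test compound was added at 10 μM final for 48 h, with a time-zero plate kept. Cells were fixed with cold TCA (10% final for adherent, 16% for non-adherent) and stained with 0.4% SRB. Growth was calculated from A515 at 0 and 48 h.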

MDA-MB-231 = assay: One-dose NCI-60 screen, MDA-MB-231; type: cell-based, human; conditions: 10 μM, 48-hour exposure
COLO205 = assay: One-dose NCI-60 screen, COLO205; type: cell-based, human; conditions: 10 μM, 48-hour exposure
Summary of the method: as §1

[4] = test system: TFAM and Grp75 levels in MDA-MB-231 WT cells; assay: Western blot of TFAM and Grp75, MDA-MB-231 WT; type: cell-based, human; conditions: 1 μM, 24 hours
Summary of the method: (§2)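 MDA-MB-231 cells (WT or CLPP−/−) were grown in DMEM/F-12 with 10% FBS and 2 mM L-glutamine. They were treated for 24 hours with 1 μM test compound or 6 μM of a reference compound. Pellets were sonicated in Dulbecco's PBS and protein was equalized. TFAM and Grp75 were detected by SDS-PAGE, transfer to PVDF and western blotting, imaged by film.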

[5] = test system: TFAM and Grp75 levels in MDA-MB-231 CLPP−/− cells; assay: Western blot of TFAM and Grp75, MDA-MB-231 CLPP−/−; type: cell-based, human; conditions: 1 μM, 24 hours
Summary of the method: as §2

[6] = test system: WT and CLPP−/− MDA-MB-231 cells; assay: Apoptotic onset check; type: cell-based, human
Summary of the method: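 WT and CLPP−/− MDA-MB-231 cells in DMEM/F-12 with 10% FBS and 2 mM L-glutamine were exposed to 1 μM test compound or DMSO for 24 hours. Morphology was checked by light microscopy and nuclei by DAPI fluorescence. Positive control was 2 μM doxorubicin or DMSO for 72 hours. Lysates were made by sonication in Dulbecco's PBS and protein-equalized, then run on SDS-PAGE, immunoblotted on PVDF and imaged on film.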

[7] = Homo sapiens, HEK293-T-REx, 72 h

Row | IC50 (MDA-MB-231 WT cells; Homo sapiens, MDA-MB-231, 72 h) | IC50 (MDA-MB-231 CLPX−/− cells; Homo sapiens, MDA-MB-231, 72 h) | IC50 (MDA-MB-231 CLPP−/− cells; Homo sapiens, MDA-MB-231, 72 h) | Kd (human ClpP) | Casein-FITC degradation h (at 2.5 μM ClpP) (human ClpP) | Compound | IC50 [1, 7] | IC50 (HEK293 T-REx WT cells; [7]) | IC50 [3, 7] | IC50 (MDA-MB-231 WT cells; 72 hr, SRB assay) | IC50 (MDA-MB-231 CLPX−/− cells; 72 hr, SRB assay) | IC50 ([1]; 72 hr, SRB assay) | IC50 (MDA-MB-231 CLPP−/− cells; 72 hr, SRB assay) | IC50 (HEK293 T-REx WT cells; 72 hr, SRB assay) | lethality (MDA-MB-468) | IC50 ([3]; 72 hr, SRB assay) | growth suppression (MDA-MB-231) | also measured
1 | 9.4 ± 0.2 nM | 9.4 ± 0.2 nM | > 1000 nM | 23.3 ± 9.1 nM | 10.9 ± 2.5 | N#Cc1cccc(CN2CCC3=C(C2)C(=O)N(Cc2ccc(Cl)cc2)C2=NCCN23)c1 [TR-65, 3-((4-(4-Chlorobenzyl)-5-oxo-1,2,4,5,8,9-hexahydroimidazo[1,2-a]pyrido[3,4-e]pyrimidin-7(6H)-yl)methyl)benzonitrile] | 11 ± 0.2 nM | 9.8 ± 0.3 nM | > 1000 nM |  |  |  |  |  |  |  |  | degradation of TFAM by compound-activated ClpP [2]: degradation of TFAM by TR-activated ClpP in a time-dependent manner
2 | 27.8 ± 0.4 nM | 29.5 ± 0.7 nM | > 1000 nM | 29.1 ± 7.8 nM | 6.2 ± 1.3 | N#Cc1cccc(CN2CCc3ncn(Cc4ccc(Br)cc4)c(=O)c3C2)c1 [TR-133, 3-([3-[(4-bromophenyl)methyl]-4-oxo-3H,4H,5H,6H,7H,8H-pyrido[4,3-d]pyrimidin-6-yl]methyl)benzonitrile] | 26 ± 2 nM | 20.7 ± 0.7 nM | > 1000 nM |  |  |  |  |  |  |  |  | 
3 |  |  |  |  | 8.1 ± 1.2 | C#Cc1cccc(CN2CCC3=C(C2)C(=O)N(Cc2ccc(Cl)cc2)C2=NCCN23)c1 [TR-27] |  |  |  | 90.7 ± 1.7 nM | 98.9 ± 1.7 nM | 57.7 ± 3.4 nM | > 1000 nM | 46.1 ± 1.3 nM |  | > 1000 nM |  | levels of TFAM and Grp75 [4]: reduced; levels of TFAM and Grp75 [5]: unchanged; ClpX level ([6]; 1 μM, 24 hours): reduced; signs of apoptosis (morphology, nuclear integrity, Mcl1, caspases 9, 3, 8) ([6]; 1 μM, 24 hours): absence of significant apoptosis
4 |  |  |  |  |  | COc1cccc2c1C(=O)c1c(O)c3c(c(O)c1C2=O)C[C@@](O)(C(=O)CO)C[C@@H]3O[C@H]1C[C@H](N)[C@H](O)[C@H](C)O1 [doxorubicin, doxorubicin hydrochloride, reference compound] |  |  |  |  |  |  |  |  |  |  |  | caspase 9 cleavage ([6]; 2 μM, 72 hrs, positive control): clearly showed caspase 9 cleavage

Row | Compound | IC50 (MDA-MB-231 WT cells; Homo sapiens, MDA-MB-231, 72 h) | IC50 (MDA-MB-231 CLPX−/− cells; Homo sapiens, MDA-MB-231, 72 h) | IC50 (MDA-MB-231 CLPP−/− cells; Homo sapiens, MDA-MB-231, 72 h) | Kd (human ClpP) | Casein-FITC degradation h (at 2.5 μM ClpP) (human ClpP) | IC50 [1, 7] | IC50 (HEK293 T-REx WT cells; [7]) | IC50 [3, 7] | IC50 (MDA-MB-231 WT cells; 72 hr, SRB assay) | IC50 (MDA-MB-231 CLPX−/− cells; 72 hr, SRB assay) | IC50 ([1]; 72 hr, SRB assay) | IC50 (MDA-MB-231 CLPP−/− cells; 72 hr, SRB assay) | IC50 (HEK293 T-REx WT cells; 72 hr, SRB assay) | lethality (MDA-MB-468) | IC50 ([3]; 72 hr, SRB assay) | growth suppression (MDA-MB-231) | also measured
5 | N#Cc1cccc(CN2CCc3ncn(Cc4ccc(Cl)cc4)c(=O)c3C2)c1 [TR-107] |  |  |  |  | 5.5 ± 0.7 |  |  |  | 29.4 ± 0.2 nM | 27.4 ± 0.8 nM | 27 ± 2 nM | > 1000 nM | 22.8 ± 0.7 nM | 22% | > 1000 nM | 73% | 
6 | Cn1c2c(c(=O)n(Cc3ccc(Cl)cc3)c1=O)CN(Cc1cccc(C#N)c1)CC2 [TR-57, 3-((3-(4-chlorobenzyl)-1-methyl-2,4-dioxo-1,2,3,4,7,8-hexahydropyrido[4,3-d]pyrimidin-6(5H)-yl)methyl)benzonitrile] | 19.3 ± 0.2 nM | 19.9 ± 0.3 nM | > 1000 nM | 15.5 ± 12 nM | 9.4 ± 7.8 | 11.8 ± 0.4 nM | 8.9 ± 0.2 nM | > 1000 nM |  |  |  |  |  | 15% |  | 68% | lethality (COLO205): 41%
